Test results reported in ChEMBL document CHEMBL2424641, “Synthesis and evaluation of novel radioligands for positron emission tomography imaging of the orexin-2 receptor” (J Med Chem, 2013).

How the values were obtained:
LLC-PK1 = assay: Flux ratio of permeability from apical to basolateral to basolateral to apical side in pig LLC-PK1 cells after 2 hrs; assay type: ADME, cell-based, Sus scrofa; conditions: llc-pk1, 2 h
Outline: (§1)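 LLC-PK1 and LLC-MDR1 monolayers, 5 days post-seeding, preincubated 2 h at 37 °C in HBSS/10 mM HEPES. Compound added apically or basally, 2 h at 37 °C; opposite side assayed by LC-MS. Papp = Q/t/C0/A; FR = Papp(b→a)/Papp(a→b); corrected FR = FR(LLC-MDR1)/FR(LLC-PK1).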

[1] = Ratio of flux ratio in pig LLC cells expressing MDR1 to flux ratio on pig LLC-PK1 cells; assay type: ADME, cell-based, Sus scrofa; outline: as §1
[2] = target: T1, Orexin/Hypocretin receptor type 1 (Homo sapiens, UniProt O43613); assay: Displacement of [125I]-orexin-A from human OX1 receptor expressed in CHO cells after 30 mins by liquid scintillation counting analysis; assay type: cell-based
T1 sequence (O43613 whole entry): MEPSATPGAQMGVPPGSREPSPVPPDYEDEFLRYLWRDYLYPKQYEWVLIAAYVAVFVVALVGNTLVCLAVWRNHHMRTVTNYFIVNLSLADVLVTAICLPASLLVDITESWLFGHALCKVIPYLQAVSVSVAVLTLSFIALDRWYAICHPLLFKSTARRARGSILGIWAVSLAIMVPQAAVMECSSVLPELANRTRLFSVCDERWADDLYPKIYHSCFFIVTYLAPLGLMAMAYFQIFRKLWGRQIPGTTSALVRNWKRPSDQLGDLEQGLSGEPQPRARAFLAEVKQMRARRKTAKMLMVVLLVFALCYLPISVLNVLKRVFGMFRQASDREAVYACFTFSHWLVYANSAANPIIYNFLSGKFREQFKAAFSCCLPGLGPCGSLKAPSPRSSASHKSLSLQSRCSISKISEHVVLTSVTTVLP
Outline: (§2)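 CHO membranes expressing human OX1R or OX2R (5 μg protein) incubated 30 min at rt with compound and [125I]-orexin A (2 nM stock) in HEPES buffer pH 7.5 with MgCl2, CaCl2, BSA. Nonspecific binding with 10 μM orexin A. Wells washed with HEPES/525 mM NaCl and DPM counted. % inhibition from test, control and nonspecific counts; mean of three wells.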

[3] = Flux ratio of permeability from apical to basolateral to basolateral to apical side in pig LLC cells expressing MDR1 after 2 hrs; assay type: ADME, cell-based, Sus scrofa; outline: as §1
Orexin receptor type 2 = target: T2, Orexin receptor type 2 (Homo sapiens, UniProt O43614); assay: Displacement of [125I]-orexin-A from human OX2 receptor expressed in CHO cells after 30 mins by liquid scintillation counting analysis; assay type: cell-based; outline: as §2
T2 sequence (O43614 whole entry): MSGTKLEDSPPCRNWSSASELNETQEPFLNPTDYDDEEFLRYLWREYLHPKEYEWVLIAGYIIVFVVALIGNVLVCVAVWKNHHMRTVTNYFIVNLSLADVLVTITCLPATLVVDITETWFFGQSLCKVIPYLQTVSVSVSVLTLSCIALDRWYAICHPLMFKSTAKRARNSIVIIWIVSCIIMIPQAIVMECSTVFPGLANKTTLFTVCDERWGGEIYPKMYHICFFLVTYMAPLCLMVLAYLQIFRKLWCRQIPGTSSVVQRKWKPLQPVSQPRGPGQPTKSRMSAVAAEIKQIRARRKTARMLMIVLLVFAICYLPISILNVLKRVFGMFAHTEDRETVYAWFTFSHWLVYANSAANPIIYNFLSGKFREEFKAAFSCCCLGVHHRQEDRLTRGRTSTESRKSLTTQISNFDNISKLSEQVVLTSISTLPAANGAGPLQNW

Thalamus = assay: Drug uptake in P-gp-knockout rat thalamus at 78.7 to 189.8 MBq, iv after 90 mins by PET analysis; assay type: ADME, organism-based; conditions: in vivo, 1.5 h
Outline: (§3)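 Male Mdr1a-knockout rats (410−500 g) under 1.5% isoflurane at 37 °C; [11C] tracer 78.7−189.8 MBq by tail vein. 90 min list-mode microPET scan with filtered back-projection; ROIs drawn on MRI template; decay-corrected %ID/mL, n = 3. Blocking: unlabeled compound 10 mg/kg po in 5% DMSO/10% cremophor in 10 mM HCl, given 1 h before tracer.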

[4] = Octanol-phosphate buffer partition coefficient, log D of the compound at pH 7.4 by Shake flask method; assay type: physicochemical
Outline: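 [11C]-labelled compound (about 200 000 cpm) in n-octanol and 0.1 M PBS pH 7.4, vortexed 3 min at rt and centrifuged; weighed aliquots of each phase γ-counted, with the organic layer repartitioned until stable. log D = log(cpm/g octanol ÷ cpm/g PBS); triplicate.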

[5] = Drug uptake in P-gp-knockout rat neocortex at 78.7 to 189.8 MBq, iv after 90 mins by PET analysis; assay type: ADME, organism-based; conditions: in vivo, 1.5 h; outline: as §3
Cerebellum = assay: Drug uptake in P-gp-knockout rat cerebellum at 78.7 to 189.8 MBq, iv after 90 mins by PET analysis in presence of 10 mg/kg, po unlabeled compound; assay type: ADME, organism-based; set-up: dose 10 mg/kg, route oral; conditions: in vivo, 1.5 h; outline: as §3
Hippocampus = assay: Drug uptake in P-gp-knockout rat hippocampus at 78.7 to 189.8 MBq, iv after 90 mins by PET analysis; assay type: ADME, organism-based; conditions: in vivo, 1.5 h; outline: as §3

Structure (SMILES) | Ratio (LLC-PK1) | Ratio [1] | Ki [2] | Ratio [3] | Ki (Orexin receptor type 2) | Drug uptake (Thalamus) | logD [4] | Drug uptake [5] | Drug uptake (Cerebellum) | Drug uptake (Hippocampus)
Cc1ncc(OC[C@@]2(c3cccc(F)c3)C[C@H]2C(=O)Nc2ccc(C#N)cn2)c(C)n1 | 1.09 | 1.76 | 32 nM | 1.92 | 5 nM |  |  |  |  | 
COCc1nc(C)ncc1OC[C@@]1(c2ccccc2)C[C@H]1C(=O)Nc1ccc(F)cn1 | 0.97 | 2.03 | 9 nM | 1.97 | 1 nM |  |  |  |  | 
Cc1ncc(OC[C@@]2(c3cccc(F)c3)C[C@H]2C(=O)Nc2cc(O[11CH3])c(F)cn2)c(C)n1 |  |  |  |  |  | Active | 2.93 | Active | Not Active | Active
Cc1ncc(OC[C@@]2(c3cccc(F)c3)C[C@H]2C(=O)Nc2ccc(F)c(O[11CH3])n2)c(C)n1 |  |  |  |  |  |  | 3.6 |  |  | 
